pIC50: −log10 of the molar value. “Also recorded” adds a separate entry of the source.
Key:
Assay type in all cases: biochemical
human TG2 [1] = target: T1, human TG2 (Homo sapiens, UniProt P21980); experiment: preliminary screening of isatins as TG2 inhibitors
T1 sequence (P21980 1-687): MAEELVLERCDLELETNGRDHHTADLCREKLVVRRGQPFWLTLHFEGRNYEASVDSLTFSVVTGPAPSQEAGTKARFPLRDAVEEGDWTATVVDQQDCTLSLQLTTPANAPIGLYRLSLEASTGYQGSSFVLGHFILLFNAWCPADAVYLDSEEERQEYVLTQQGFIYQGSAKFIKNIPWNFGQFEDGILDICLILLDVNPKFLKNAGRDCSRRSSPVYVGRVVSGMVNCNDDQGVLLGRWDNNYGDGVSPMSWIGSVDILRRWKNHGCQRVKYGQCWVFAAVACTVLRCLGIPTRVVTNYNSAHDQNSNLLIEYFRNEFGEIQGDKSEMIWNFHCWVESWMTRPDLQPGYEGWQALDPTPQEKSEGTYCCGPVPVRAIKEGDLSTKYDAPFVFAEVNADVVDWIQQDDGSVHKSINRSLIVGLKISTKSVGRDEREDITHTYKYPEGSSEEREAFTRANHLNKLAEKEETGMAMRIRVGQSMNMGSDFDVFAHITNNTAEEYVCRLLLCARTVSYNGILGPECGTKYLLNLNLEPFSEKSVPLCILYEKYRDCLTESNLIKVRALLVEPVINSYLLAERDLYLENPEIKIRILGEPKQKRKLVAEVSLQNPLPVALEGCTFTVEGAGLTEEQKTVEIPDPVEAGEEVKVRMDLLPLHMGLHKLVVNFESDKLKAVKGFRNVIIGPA
How it was run: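 Coupled GDH assay of TG2-catalysed deamidation of the substrate ZQG, with human TG2 at 0.5 µM. Inhibition by isatin-derived test compounds is read as IC50.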

human TG2 [2] = target: T1, human TG2; experiment: GDH-coupled deamidation assay with Cbz-Gln-Gly; conditions: for GDH-coupled assay α (ratio Ki’/Ki): Table 4, [TG2] = 0.5 µM, mixed inhibition model
human TG2 [3] = target: T1, human TG2; experiment: direct fluorometric assay; conditions: for partial inhibition activity (in words): fluorometric assay; for Fluorescent assay α (ratio Ki’/Ki): Table 4, [TG2] = 15 nM, mixed inhibition model; for binding character in mixed inhibition model (in words): compounds that did not exhibit partial inhibition
How it was run: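 Direct fluorometric assay following release of 7-hydroxycoumarin from an ester substrate by human TG2 at 15 nM. Ki and Ki' are fitted to a mixed inhibition model, with α = Ki'/Ki. A larger α means more competitive inhibition, α = 1 means simple non-competitive, and α < 1 means increasingly uncompetitive.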

Structure (SMILES) | TG2 inhibitory activity (in words) (human TG2 [2]; GDH-coupled assay) | GDH-coupled assay α (ratio Ki’/Ki) (human TG2 [2]) | also measured
O=C1Nc2c(F)cc(F)cc2C1=O [5,7-difluoroisatin] |  |  | pIC50 (human TG2 [1]): 3.35 to 4.19
O=C1Nc2ccc(Br)cc2C1=O [5-bromo] |  |  | pIC50 (human TG2 [1]): 3.35 to 4.19
O=C1Nc2ccc(Cl)cc2C1=O [5-chloro] |  |  | pIC50 (human TG2 [1]): 3.35 to 4.19
O=C1Nc2ccc(I)cc2C1=O [5-iodo] |  |  | pIC50 (human TG2 [1]): 3.35 to 4.19
Cc1cc(C)c(CN2C(=O)C(=O)c3ccccc32)cc1CN1C(=O)C(=O)c2ccccc21 [Compound 4] | active |  | 
O=C1C(=O)N(CN2C(=O)C(=O)c3ccccc32)c2ccccc21 [Compound 6] | active |  | 
O=C1Nc2ccccc2/C1=C1/Nc2ccccc2C1=O [Compound 7, indirubin] | inactive |  | 
O=C1Nc2ccccc2/C1=C1\C(=O)Nc2ccccc21 [Compound 8, isoindigotin] | promising inhibitors |  | 
CC(=O)/C=C1/C(=O)Nc2ccccc21 [Compound 9] | promising inhibitors |  | 
CC(=O)/C=C1/C(=O)Nc2cccc(Cl)c21 [Compound 10] |  | > 100 | 
CC(=O)/C=C1/C(=O)Nc2ccc(Cl)cc21 [Compound 11] |  | > 100 | 
CC(=O)/C=C1/C(=O)Nc2cc(F)ccc21 [Compound 12] |  | > 100 | 
O=C1Nc2cccc(Cl)c2/C1=C\C(=O)c1cccnc1 [Compound 16] |  | > 100 | 
COc1ccncc1C(=O)/C=C1/C(=O)Nc2cccc(Cl)c21 [Compound 19] |  |  | partial inhibition activity (in words) (human TG2 [3]): partial inhibition activity
O=C1Nc2cccc(Cl)c2/C1=C\C(=O)c1ccccc1 [Compound 20] |  | > 100 | 
O=C1Nc2cccc(Cl)c2/C1=C\C(=O)c1ccc(Cl)cc1 [Compound 22] |  |  | partial inhibition activity (in words) (human TG2 [3]): partial inhibition activity
Nc1ccc(C(=O)/C=C2/C(=O)Nc3cccc(Cl)c32)cc1 [Compound 27] |  |  | partial inhibition activity (in words) (human TG2 [3]): partial inhibition activity
CN1C(=O)/C(=C/C(=O)c2cccnc2)c2c(Cl)cccc21 [Compound 28] |  | > 100 | 
O=C(/C=C1/C(=O)N(Cc2ccccc2)c2cccc(Cl)c21)c1cccnc1 [Compound 33] |  | 1.8 | Fluorescent assay α (ratio Ki’/Ki) (human TG2 [3]): 3.6; binding character in mixed inhibition model (in words) (human TG2 [3]): non-competitive binding character
O=C1Nc2ccccc2/C1=C\C(=O)c1cccnc1 [Compound 40] |  | > 100 | loss in potency relative to compound 16 (human TG2 [2]; GDH-coupled assay IC50): > 20 fold
O=C1Nc2cccc(Br)c2/C1=C\C(=O)c1cccnc1 [Compound 41] | sub-micromolar inhibitor | > 100 | Fluorescent assay α (ratio Ki’/Ki) (human TG2 [3]): 2.6; binding character in mixed inhibition model (in words) (human TG2 [3]): non-competitive binding character
O=C1Nc2ccc(Br)cc2/C1=C\C(=O)c1cccnc1 [Compound 43] |  | > 100 | Fluorescent assay α (ratio Ki’/Ki) (human TG2 [3]): 4.4; binding character in mixed inhibition model (in words) (human TG2 [3]): non-competitive binding character
O=C1Nc2cc(Cl)ccc2/C1=C\C(=O)c1cccnc1 [Compound 46] | nearly as potent as compound 16 | 0.86 | mode of inhibition (Lineweaver-Burk analysis) (human TG2 [2]; GDH-coupled assay): non-competitive, allosteric mode of action; also recorded: non-competitive inhibitory character
O=C1Nc2cc(Br)ccc2/C1=C\C(=O)c1cccnc1 [Compound 47] | nearly as potent as compound 16 |  | partial inhibition activity (in words) (human TG2 [3]): partial inhibition activity
O=C1Nc2c(Cl)cccc2/C1=C\C(=O)c1cccnc1 [Compound 48] |  |  | partial inhibition activity (in words) (human TG2 [3]): partial inhibition activity
